Experimental data gathered from unrelated publications.
Protocols differ between the studies behind these lines.
CDK7 with cyclin H: Cyclin-dependent kinase 7, with cyclin H (CDK7, Homo sapiens, UniProt P50613)
HTR1B: 5-hydroxytryptamine receptor 1B (HTR1B, Homo sapiens, UniProt P28222)

| SMILES | target | effect on | action | technique | concentration | notes | inhibition |
| --- | --- | --- | --- | --- | --- | --- | --- |
| C[C@]12CC[C@@H]3c4ccc(O)cc4CC[C@H]3[C@@H]1CC[C@@H]2O | CDK7 with cyclin H | enzyme activity | inhibitor | ADP detection | 10 µM | – | 38.3% |
| O=C(CSc1nc2nccnc2c(=O)n1CCc1ccccc1)Nc1nccs1 | Phosphatidylinositol 4-phosphate 5-kinase type-1 beta (PIP5K1B, Homo sapiens, UniProt O14986) | enzyme activity | inhibitor | – | 10 µM | – | 13% |
| Ic1cccc2cnccc12 | Prostaglandin E2 receptor EP4 subtype (PTGER4, Homo sapiens, UniProt P35408) | ligand displacement | – | radioligand | 10 µM | – | -6% |
| Oc1ccc(/C=C/c2cc(O)cc(O)c2)cc1 | CDK7 with cyclin H | enzyme activity | inhibitor | ADP detection | 10 µM | – | 40% |
| N#Cc1cc(Cn2c(N3CCCC3)nc3ccccc32)ccc1F | HTR1B | ligand displacement | – | radioligand | 10 µM | – | -19.3% |
| CC(CN(C)C)C(Oc1cccc2ccccc12)c1cccs1 (stereo not shown) | Sodium-dependent dopamine transporter (Slc6a3, Rattus norvegicus, UniProt P23977) | ligand displacement | – | radioligand | 10 µM | cell membranes | < 70% |
| O=C(/C=C/C=C/c1ccc2c(c1)OCO2)N1CCCCC1 | CDK7 with cyclin H | enzyme activity | inhibitor | ADP detection | 10 µM | – | 39.4% |
| O=C(c1ccc(Cl)cc1)N(Cc1ccccc1)C1CCCCC1 | HTR1B | ligand displacement | – | radioligand | 10 µM | – | -11.5% |
| Cc1ccc(S(=O)(=O)N[C@@H](CC(=O)NC(C)(C)C)C(=O)NCc2ccccc2)cc1 | Proteasome component C5/PSMB8 (Homo sapiens, UniProt P20618+P28062) | enzyme activity | inhibitor | – | 100 µM | – | ≤ 50% |
| CN(C)C1CCN(CC#Cc2nn(C3CCCC3)c3nc(NCc4ccccc4)ncc23)C1 (stereo not shown) | Tyrosine-protein kinase SYK (SYK, Homo sapiens, UniProt P43405) | enzyme activity | inhibitor | FRET | 1 µM | – | 0% |
| CCN(CC)c1ccc(C2Nc3ccc(C(=O)c4ccccc4)cc3NC3=C2C(=O)CC(C)(C)C3)cc1 (stereo not shown) | HTR1B | ligand displacement | – | radioligand | 10 µM | – | 6% |
| COc1cc(NC(C)=O)c(Cl)cc1C(=O)Nc1nccs1 | HTR1B | ligand displacement | – | radioligand | 10 µM | – | -0.8% |
| C[C@@H]1C(=O)O[C@H]2C[C@@]34[C@H]5C[C@@H](C(C)(C)C)[C@]36[C@@H](OC(=O)[C@@H]6O)O[C@@]4(C(=O)O5)[C@]21O | CDK7 with cyclin H | enzyme activity | inhibitor | ADP detection | 10 µM | – | 35.3% |
| Oc1cccc(Nc2nc(-c3ccc(F)cc3F)cs2)c1 | Calcitonin-gene-related peptide receptor, CALCRL/RAMP1 (Homo sapiens, UniProt O60894+Q16602) | cell-free assay | – | – | 10 µM | – | 3% |
| Nc1nccc(-c2c[nH]c3ccc(Br)cc23)n1 | CDK7 with cyclin H | enzyme activity | inhibitor | ADP detection | 10 µM | – | -32% |
| CC(=O)c1nn(CC(=O)N2C[C@H](F)C[C@H]2C(=O)Nc2cccc(Br)n2)c2ccc(-c3cnc(C)nc3)cc12 | Prothrombin (F2, Homo sapiens, UniProt P00734) | enzyme activity | inhibitor | – | 10 µM | – | 1.2% |
